The text below walks through data of ChEMBL document CHEMBL4261643, “Reducing the Lipophilicity of Perfluoroalkyl Groups by CF2-F/CF2-Me or CF3/CH3 Exchange” (J Med Chem, 2018).

Data set [1] in a line: Partition coefficient, log D of the compound at pH 7.4 after 30 mins by shake-flask method. The data set is classed as physicochemical. The conditions noted are these: octanol/water. In a few lines:
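Octanol/pH 7.4 buffer shake-flask: compound in buffer plus octanol, shaken 30 min, then centrifuged. The aqueous layer was quantified by LC-UV against the solution before octanol addition to give D7.4. Runs were pools of 10 compounds including three QC compounds (cyclobenzaprine, nicardipine, caffeine).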

Data set [2] in a line: Intrinsic clearance in Han Wistar rat hepatocytes assessed as per million cells preincubated in presence of NADPH for 30 mins and measured up to 120 mins by LC-MS/MS analysis. The conditions noted are these: read-out: CLH. The data set is classed as ADME, cell-based, Hepatocyte. In a few lines:
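Cryopreserved Han Wistar rat hepatocytes at 1x10^6 cells/mL were incubated with compound from DMSO stock at 37 °C. Samples were taken at 0.5, 5, 15, 20, 30, 45, 60, 80, 100 and 120 min and quenched with cold acetonitrile. After centrifugation at 4 °C, substrate disappearance was followed by LC-MS/MS. Clint is expressed in µL/min/10^6 cells.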

Data set [3] can be described thus: Intrinsic clearance in human liver microsomes preincubated in presence of NADPH for 30 mins and measured up to 30 mins by LC-MS/MS analysis. The note with it: read-out: CLH. Type of data set: ADME, microsome. In outline:
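Compound from DMSO stock was incubated with human liver microsomes plus NADPH at 37 °C. Aliquots taken at 0.7, 5.8, 11.6, 17.2, 22.7 and 30 min were quenched with cold acetonitrile and centrifuged at 4 °C. Substrate loss was measured by LC-MS/MS, and Clint is given in µL/min/mg. Six isoform-specific P450/FMO marker substrates were included in each run.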

For the next data set, the target named is hERG (KCNH2) (Homo sapiens, UniProt Q12809). Put plainly: Inhibition of human ERG at 10 uM relative to cisapride.
Chain of hERG (KCNH2) (Q12809 whole entry): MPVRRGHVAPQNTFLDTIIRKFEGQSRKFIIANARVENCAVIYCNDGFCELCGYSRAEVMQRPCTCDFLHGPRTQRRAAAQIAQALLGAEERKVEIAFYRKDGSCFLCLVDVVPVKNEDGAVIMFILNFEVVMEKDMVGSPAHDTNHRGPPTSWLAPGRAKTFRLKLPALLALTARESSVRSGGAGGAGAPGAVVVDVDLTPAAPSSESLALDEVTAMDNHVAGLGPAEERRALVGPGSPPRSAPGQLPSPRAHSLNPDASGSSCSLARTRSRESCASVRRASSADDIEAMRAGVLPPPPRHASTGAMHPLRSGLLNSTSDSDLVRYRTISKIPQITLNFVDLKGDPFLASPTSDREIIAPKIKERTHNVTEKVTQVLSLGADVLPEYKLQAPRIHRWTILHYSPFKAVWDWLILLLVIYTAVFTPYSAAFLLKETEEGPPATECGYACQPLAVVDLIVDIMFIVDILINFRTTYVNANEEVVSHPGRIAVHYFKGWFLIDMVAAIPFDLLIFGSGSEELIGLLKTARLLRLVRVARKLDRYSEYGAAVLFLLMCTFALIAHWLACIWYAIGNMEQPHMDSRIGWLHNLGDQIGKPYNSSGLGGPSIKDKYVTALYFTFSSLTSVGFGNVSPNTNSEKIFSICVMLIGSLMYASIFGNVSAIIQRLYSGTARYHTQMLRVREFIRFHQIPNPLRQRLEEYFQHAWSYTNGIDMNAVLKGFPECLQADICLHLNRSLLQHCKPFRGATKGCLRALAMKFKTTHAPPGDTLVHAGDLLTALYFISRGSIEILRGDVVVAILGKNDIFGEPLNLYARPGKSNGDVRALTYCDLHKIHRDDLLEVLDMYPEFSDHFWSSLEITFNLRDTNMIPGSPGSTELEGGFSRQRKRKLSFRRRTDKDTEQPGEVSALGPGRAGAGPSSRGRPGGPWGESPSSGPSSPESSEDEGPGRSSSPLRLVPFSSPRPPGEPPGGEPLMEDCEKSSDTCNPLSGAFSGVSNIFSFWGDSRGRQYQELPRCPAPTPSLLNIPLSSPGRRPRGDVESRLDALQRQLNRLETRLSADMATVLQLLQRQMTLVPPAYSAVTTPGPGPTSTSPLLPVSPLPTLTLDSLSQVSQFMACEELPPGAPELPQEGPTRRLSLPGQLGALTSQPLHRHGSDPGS
Data set [4] can be described thus: Aqueous solubility of the compound in phosphate buffer at pH 7.4 after 24 hrs by shake-flask method. The data set is classed as physicochemical. In outline:
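Dried compound equilibrated in aqueous phosphate buffer, pH 7.4, for 24 h at 25 °C. The dissolved portion was separated from the remaining solid and quantified by UPLC/MS/MS. QC samples were included in each run.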

A short description of data set [5]: Fraction unbound in 10% human plasma after 18 hrs by LC-MS/MS analysis. The data set is classed as ADME, cell-free. In outline:
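Compound from DMSO stock was dialysed against buffer in 10% human plasma on a RED device for 18 h. Plasma and buffer samples were quantified by LC-MS/MS against a 7-point calibration curve in plasma. Samples were generally run in singlicate, in pools of up to 10 compounds. Propranolol, metoprolol and warfarin served as reference compounds in each run.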

In data set [1], `CCCCOc1cccc(CCNCC(=O)N(C)C)c1.Cl` registered a logD at 0.5 h of 1.8. Further, the hepatocyte CLint in data set [2] amounted to 82 µL/min/1e6 cells. In data set [3], the microsomal CLint was 13 µL/min/mg. Besides, the inhibition at 10 µM against hERG (KCNH2) was 31%. In data set [4], the solubility (thermodynamic) at 24 h is 782 µM. The same compound displayed a fraction unbound at 18 h in data set [5] of 0.45.
With `CN(C)C(=O)CNCCc1cccc(OCCC(C)(F)F)c1.Cl`, the logD at 0.5 h in data set [1] amounted to 1.1. In addition, in data set [2], the hepatocyte CLint worked out at 34 µL/min/1e6 cells. Besides, the microsomal CLint in data set [3] worked out at 7 µL/min/mg. Moreover, the inhibition at 10 µM against hERG (KCNH2) came to 35%. This compound had a solubility (thermodynamic) at 24 h in data set [4] of 960 µM. The fraction unbound at 18 h in data set [5] turned out to be 0.62.
Take `CCCCCOc1cccc(CCNCC(=O)N(C)C)c1.Cl`: the logD at 0.5 h in data set [1] came out at 2.3. For the same compound, the hepatocyte CLint in data set [2] was 91 µL/min/1e6 cells. Moreover, in data set [3], the microsomal CLint was 29 µL/min/mg. This compound also had an inhibition at 10 µM on hERG (KCNH2) of 70%. The compound also showed a solubility (thermodynamic) at 24 h in data set [4] of 779 µM. The fraction unbound at 18 h in data set [5] worked out at 0.23.
For `CN(C)C(=O)CNCCc1cccc(OCC(F)(F)C(F)(F)C(F)(F)F)c1.Cl`, the logD at 0.5 h in data set [1] amounted to 2.5. Also, the hepatocyte CLint in data set [2] was 20 µL/min/1e6 cells. Moreover, the microsomal CLint in data set [3] is 8 µL/min/mg. The same compound registered an inhibition at 10 µM at hERG (KCNH2) of 57%. In data set [4], this compound registered a solubility (thermodynamic) at 24 h of 952 µM. Besides, the fraction unbound at 18 h in data set [5] worked out at 0.2.
As to `CN(C)C(=O)CNCCc1cccc(OCCCC(C)(F)F)c1.Cl`, the logD at 0.5 h in data set [1] turned out to be 1.7. The hepatocyte CLint in data set [2] amounted to 38 µL/min/1e6 cells. Further, the microsomal CLint in data set [3] was found to be 7 µL/min/mg. In addition, testing at 10 µM at hERG (KCNH2) gave an inhibition of 45%. In data set [4], this compound yielded a thermodynamic solubility at 24 h of 1000 µM. In data set [5], this compound registered a fraction unbound at 18 h of 0.49.
In data set [1], `CN(C)C(=O)CNCCc1cccc(OCC(F)(F)C(F)(F)C(C)(F)F)c1.Cl` showed a logD at 0.5 h of 2.2. The hepatocyte CLint in data set [2] is 64 µL/min/1e6 cells. In data set [3], the microsomal CLint came to 9 µL/min/mg. The same compound registered an inhibition at 10 µM on hERG (KCNH2) of 63%. For the same compound, in data set [4], the solubility (thermodynamic) at 24 h worked out at 946 µM. Besides, in data set [5], the fraction unbound at 18 h was 0.25.
Consider `CN(C)C(=O)CNCCc1cccc(OCC(F)(F)C(C)(F)F)c1.Cl`, for which, in data set [1], the logD at 0.5 h stood at 1.6. Besides, the hepatocyte CLint in data set [2] is 32 µL/min/1e6 cells. Also, the microsomal CLint in data set [3] stood at 10 µL/min/mg. The same compound displayed an inhibition at 10 µM against hERG (KCNH2) of 41%. This compound came in with a solubility (thermodynamic) at 24 h in data set [4] of 929 µM. In addition, the free fraction (fraction unbound) at 18 h in data set [5] was found to be 0.51.
Regarding `CN(C)C(=O)CNCCc1cccc(OCC(F)(F)C(F)(F)C(F)(F)C(F)(F)F)c1.Cl`, the solubility (thermodynamic) at 24 h in data set [4] is 955 µM.

By logD is commonly meant lipophilicity at a set pH, counting ionised and neutral species. As usually defined, the inhibition is the relative decrease from the control value, in per cent. Low readings indicate little suppression, high ones strong suppression. The solubility (thermodynamic) is solubility found after equilibrating the solid with the medium. A word on the fraction unbound: it is the share of the substance not bound to proteins or other matrix. High values mean much free substance, low ones little free substance.
